Assays:
Hepatitis C virus = assay: Antiviral activity against HCV1b infected in human HuH6 cells assessed as inhibition of viral RNA replication after 3 days by RT-PCR analysis; assay type: functional, organism-based, Hepacivirus hominis; settings: genotype 1b, HuH-6, 72 h
Outline: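 Huh-6 cells stably carrying a genotype 1b (Con1-derived) subgenomic HCV replicon, seeded 1.5 × 10^4 cells/well and incubated 24 h at 37 C, 5% CO2. Then exposed to serial dilutions from 0.025 to 65 μM (10 concentrations) in complete DMEM for 3 days. Lysates assayed for replicon RNA by real-time RT-qPCR against a neomycin-plasmid standard curve. EC50 is 50% RNA reduction versus untreated control, averaged over three independent experiments.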

[1] = Inhibition of HCV recombinant His6x-tagged NS5B Cdelta55 polymerase-mediated RNA synthesis expressed in Escherichia coli BL21(DE3) assessed as reduction of pppGpC accumulation after 15 mins; design: species or system Hepacivirus hominis
Outline: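 Inhibitor range 0–1000 μM. Reaction started with 2 mM MnCl2, 1 mM MgCl2, 50 μM γ-32P-GTP and 100 μM CTP, then 15 min at 30 C. EDTA/formamide quench. pppGpC resolved on sequencing gel and quantified by phosphorimaging. IC50 fitted; at least three experiments.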

[2] = Cytotoxicity against human HuH6 cells after 3 days by MTS/PMS method; assay type: cell-based
Outline: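 Run in parallel with the replicon assay: Huh-6 genotype 1b replicon cells seeded 1.5 × 10^4/well, treated 24 h later with 0.025–65 μM compound in complete DMEM for 3 days at 37 C, 5% CO2. Cell number read by MTS/PMS. CC50 is the concentration giving 50% reduction in proliferation of exponentially growing cells versus untreated control.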

EC50 (Hepatitis C virus) | IC50 [1] | SMILES | CC50 at 72 h [2]
1.7 µM | 34 µM | CO[C@@H]1[C@H](OP(=O)(NCCCCCC(=O)O)OC[C@@H]2C[C@@H](O)[C@H](n3ccc(N)nc3=O)O2)[C@@H](COP(=O)(O)O)O[C@H]1n1cnc2c(=O)[nH]c(N)nc21 (some centres undefined) | > 65 µM
 | 21 µM | CO[C@@H]1[C@H](OP(=O)(NCCCOP(=O)(O)O)OC[C@@H]2C[C@@H](O)[C@H](n3ccc(N)nc3=O)O2)[C@@H](CO)O[C@H]1n1cnc2c(=O)[nH]c(N)nc21 (some centres undefined) | 
 | 67 µM | CO[C@@H]1[C@H](OP(=O)(NCCCCCC(=O)O)OC[C@@H]2C[C@@H](O)[C@H](n3ccc(N)nc3=O)O2)[C@@H](CO)O[C@H]1n1cnc2c(=O)[nH]c(N)nc21 (some centres undefined) | 
3.9 µM | 10 µM | CO[C@@H]1[C@H](OP(=O)(NCCCOP(=O)(O)O)OC[C@@H]2C[C@@H](O)[C@H](n3ccc(N)nc3=O)O2)[C@@H](COP(=O)(O)O)O[C@H]1n1cnc2c(=O)[nH]c(N)nc21 (some centres undefined) | > 65 µM
3.6 µM | 18 µM | COCCOCCNP(=O)(OC[C@@H]1C[C@@H](O)[C@H](n2ccc(N)nc2=O)O1)O[C@H]1[C@@H](OC)[C@H](n2cnc3c(=O)[nH]c(N)nc32)O[C@@H]1COP(=O)(O)O (some centres undefined) | > 65 µM
 | 20.3 µM | CO[C@@H]1[C@H](O[P@@](=O)(NCCCOP(=O)(O)O)OC[C@@H]2C[C@@H](O)[C@H](n3ccc(N)nc3=O)O2)[C@@H](COP(=O)(O)O)O[C@H]1n1cnc2c(=O)[nH]c(N)nc21 | 
 | 18.5 µM | CO[C@@H]1[C@H](O[P@](=O)(NCCCOP(=O)(O)O)OC[C@@H]2C[C@@H](O)[C@H](n3ccc(N)nc3=O)O2)[C@@H](COP(=O)(O)O)O[C@H]1n1cnc2c(=O)[nH]c(N)nc21 | 
 | 64 µM | COCCOCCN[P@@](=O)(OC[C@@H]1C[C@@H](O)[C@H](n2ccc(N)nc2=O)O1)O[C@H]1[C@@H](OC)[C@H](n2cnc3c(=O)[nH]c(N)nc32)O[C@@H]1COP(=O)(O)O | 
 | 42 µM | COCCOCCN[P@](=O)(OC[C@@H]1C[C@@H](O)[C@H](n2ccc(N)nc2=O)O1)O[C@H]1[C@@H](OC)[C@H](n2cnc3c(=O)[nH]c(N)nc32)O[C@@H]1COP(=O)(O)O | 
19.4 µM | 29 µM | COCCNP(=O)(OC[C@@H]1C[C@@H](O)[C@H](n2ccc(N)nc2=O)O1)O[C@H]1[C@@H](OC)[C@H](n2cnc3c(=O)[nH]c(N)nc32)O[C@@H]1COP(=O)(O)O (some centres undefined) | > 65 µM
1.6 µM | 72 µM | COCCN[P@@](=O)(OC[C@@H]1C[C@@H](O)[C@H](n2ccc(N)nc2=O)O1)O[C@H]1[C@@H](OC)[C@H](n2cnc3c(=O)[nH]c(N)nc32)O[C@@H]1COP(=O)(O)O | > 65 µM
2.5 µM | 7 µM | COCCN[P@](=O)(OC[C@@H]1C[C@@H](O)[C@H](n2ccc(N)nc2=O)O1)O[C@H]1[C@@H](OC)[C@H](n2cnc3c(=O)[nH]c(N)nc32)O[C@@H]1COP(=O)(O)O | > 65 µM
 | 9 µM | CO[C@@H]1[C@H](O[P@@](=O)(NCCCCCC(=O)O)OC[C@@H]2C[C@@H](O)[C@H](n3ccc(N)nc3=O)O2)[C@@H](COP(=O)(O)O)O[C@H]1n1cnc2c(=O)[nH]c(N)nc21 | 
 | 13 µM | CO[C@@H]1[C@H](O[P@](=O)(NCCCCCC(=O)O)OC[C@@H]2C[C@@H](O)[C@H](n3ccc(N)nc3=O)O2)[C@@H](COP(=O)(O)O)O[C@H]1n1cnc2c(=O)[nH]c(N)nc21 | 

Second part, the compound before the results:

SMILES | EC50 (Hepatitis C virus) | IC50 [1] | CC50 at 72 h [2]
CO[C@@H]1[C@H](OP(=O)(NCCCC(C(=O)O)C(=O)O)OC[C@@H]2C[C@@H](O)[C@H](n3ccc(N)nc3=O)O2)[C@@H](CO)O[C@H]1n1cnc2c(=O)[nH]c(N)nc21 (some centres undefined) |  | 19 µM | 
CO[C@@H]1[C@H](OP(=O)(NCCCC(C(=O)O)C(=O)O)OC[C@@H]2C[C@@H](O)[C@H](n3ccc(N)nc3=O)O2)[C@@H](COP(=O)(O)O)O[C@H]1n1cnc2c(=O)[nH]c(N)nc21 (some centres undefined) | 2.6 µM | 8 µM | > 65 µM
CO[C@@H]1[C@H](O[P@@](=O)(NCCCC(C(=O)O)C(=O)O)OC[C@@H]2C[C@@H](O)[C@H](n3ccc(N)nc3=O)O2)[C@@H](COP(=O)(O)O)O[C@H]1n1cnc2c(=O)[nH]c(N)nc21 |  | 121 µM | 
CO[C@@H]1[C@H](O[P@](=O)(NCCCC(C(=O)O)C(=O)O)OC[C@@H]2C[C@@H](O)[C@H](n3ccc(N)nc3=O)O2)[C@@H](COP(=O)(O)O)O[C@H]1n1cnc2c(=O)[nH]c(N)nc21 |  | 57 µM | 
COCCN[P@@](=O)(OC[C@H]1O[C@@H](n2ccc(N)nc2=O)[C@H](O)[C@@H]1O)O[C@H]1[C@@H](OC)[C@H](n2cnc3c(=O)[nH]c(N)nc32)O[C@@H]1COP(=O)(O)O | 38 µM | 28 µM | > 65 µM
COCCN[P@](=O)(OC[C@H]1O[C@@H](n2ccc(N)nc2=O)[C@H](O)[C@@H]1O)O[C@H]1[C@@H](OC)[C@H](n2cnc3c(=O)[nH]c(N)nc32)O[C@@H]1COP(=O)(O)O | 4.5 µM | 37 µM | > 65 µM
CO[C@@H]1[C@H](O[P@@](=O)(NCCCCCC(=O)O)OC[C@H]2O[C@@H](n3ccc(N)nc3=O)[C@H](O)[C@@H]2O)[C@@H](COP(=O)(O)O)O[C@H]1n1cnc2c(=O)[nH]c(N)nc21 |  | 26 µM | 
CO[C@@H]1[C@H](O[P@](=O)(NCCCCCC(=O)O)OC[C@H]2O[C@@H](n3ccc(N)nc3=O)[C@H](O)[C@@H]2O)[C@@H](COP(=O)(O)O)O[C@H]1n1cnc2c(=O)[nH]c(N)nc21 |  | 16 µM | 
CO[C@@H]1[C@H](OP(=O)(NCCCCCC(=O)O)OC[C@H]2O[C@@H](n3ccc(N)nc3=O)[C@H](O)[C@@H]2O)[C@@H](COP(=O)(O)O)O[C@H]1n1cnc2c(=O)[nH]c(N)nc21 (some centres undefined) |  | 83 µM | 
COCCNP(=O)(OC[C@H]1O[C@@H](n2ccc(N)nc2=O)[C@H](O)[C@@H]1O)O[C@H]1[C@@H](OC)[C@H](n2cnc3c(=O)[nH]c(N)nc32)O[C@@H]1COP(=O)(O)O (some centres undefined) | > 50 µM | 140 µM | > 65 µM

From ChEMBL document CHEMBL1240527, “3'-Deoxy phosphoramidate dinucleosides as improved inhibitors of hepatitis C virus subgenomic replicon and NS5B polymerase activity” (J Med Chem, 2010)
